Experimental data of several laboratories.
Compare with care: the assays were run in different laboratories.
Target: Casein kinase I isoform delta (CSNK1D, Homo sapiens, UniProt P48730)

Cc1cc(C)c(-n2ccn3nc(-c4cccnc4)cc23)cc1NC(=O)c1cc(C#N)cc(S(F)(F)(F)(F)F)c1
remaining binding (cell-free assay, competition with immobilised ligand; 0.1 µM): 100%

O=C(c1ccc(Nc2ncc(Cl)c(-c3ccc(Cl)s3)n2)cc1)N1CCC(N2CCCC2)CC1
remaining binding (binding, competition with immobilised ligand; 1 µM): 100%

CN(C)CC#Cc1ccc(OCCCc2sc(N3CCc4cccc(C(=O)Nc5nc6ccccc6s5)c4C3)nc2C(=O)O)c(F)c1
remaining binding (cell-free assay, competition with immobilised ligand; 1 µM): 95%

N[C@@H]1CCN(c2nccc(-c3cnn4ncccc34)n2)C1
remaining binding (binding; 1 µM): 14%

Cc1c(NC(=O)c2cc(C(N)=O)nc3cc(F)ccc23)c(C(F)(F)F)nn1Cc1ccc(C(C)(C)C)cc1
remaining binding (cell-free assay, competition with immobilised ligand; 1 µM): 81%

Cc1cnn2ncc(-c3ccnc(N(C)C)n3)c2c1
remaining binding (binding; 1 µM): 69%

CNC(=O)[C@@H]1CC[C@@H](n2c(-c3ccc4cnccc4c3)nc3ccc(C(=O)NCc4cccc(C(N)=O)c4)cc32)C1
remaining binding (binding, competition with immobilised ligand; 1 µM): 100%

CN(C)c1ncnc(-c2ccc3nc(Nc4cc(CN5CCN(C(=O)CC(F)(F)F)CC5)ccn4)[nH]c3c2)c1Cl
remaining binding (cell-free assay, competition with immobilised ligand; 1 µM): 83%

F[C@@H]1CCN(c2nccc(-c3cnn4ncccc34)n2)C1
remaining binding (binding; 1 µM): 83%

CNCc1ccccc1-c1csc([C@@H](C)Nc2nc(C)nc3cc(OC)c(OC)cc23)c1
remaining binding (cell-free assay, competition with immobilised ligand; 1 µM): 82%

COc1cnc(Nc2cccc(S(N)(=O)=O)c2)nc1N1CCN(c2ccccc2)C(=O)C1
remaining binding (binding, competition with immobilised ligand; 1 µM): 98%

O=C(NCC1CCOCC1)c1n[nH]cc1NC(=O)c1c(F)cccc1F
remaining binding (binding, competition with immobilised ligand; 1 µM): 77%

N#Cc1ccccc1CSc1nnc2c(n1)[nH]c1ccccc12
remaining binding (binding, competition with immobilised ligand; 10 µM): 86%

CCOCCn1cc(C(=O)Nc2ccc(-n3nc(-c4cccnc4)cc3C(F)(F)F)cn2)ccc1=O
remaining binding (cell-free assay, competition with immobilised ligand; 1 µM): 100%

CN(c1nccc(-c2cnn3ncccc23)n1)C1CC1
remaining binding (binding; 1 µM): 100%

O=C(NCCCN1CCOCC1)c1ccc(Nc2ncc(Cl)c(-c3ccc(Cl)s3)n2)cc1
remaining binding (binding, competition with immobilised ligand; 1 µM): 100%

C[C@@H](c1ccc(-n2cnc3c(N)ncnc32)cc1)N1CCc2nn(C)c(Cc3ccccc3)c2C1=O
remaining binding (binding, competition with immobilised ligand; 0.1 µM): 76%

FC(F)(F)Oc1cccc(-c2cnc3ccc(-c4ccncc4)nn23)c1
remaining binding (cell-free assay, competition with immobilised ligand; 5 µM): 56%

CC1CCCN1c1nccc(-c2cnn3ncccc23)n1 (stereo not drawn)
remaining binding (binding; 1 µM): 100%

COC(=O)Nc1nc2ccc(C(=O)c3ccccc3)cc2[nH]1
remaining binding (cell-free assay, competition with immobilised ligand; 10 µM): 36%

C[C@@H]1CCN(c2nccc(-c3cnn4ncccc34)n2)C1
remaining binding (binding; 1 µM): 64%

C=CC(=O)N1CCC(C(=O)NCC(=O)N2CCN(c3nc(-c4cnc(N)nc4C(F)F)nc(N4CCOCC4)n3)CC2)CC1
remaining binding (binding, competition with immobilised ligand; 1 µM): 100%

Cc1cnc(Nc2ccc(C(=O)N3CCC(N4CCCC4)CC3)cc2)nc1-c1cc2ccccc2s1
remaining binding (binding, competition with immobilised ligand; 1 µM): 100%

CN(C(=O)c1ccccc1)c1cc(N(C)c2ccc3c(c2)CCc2ccc(C(=O)NCCN4CCOCC4)cc2C3=O)ccc1F
remaining binding (cell-free assay, competition with immobilised ligand; 1 µM): 100%
